How the values were obtained:
[1] = Cytotoxicity against human HeLaS3 cells after 3 days by XTT assay; format: functional, cell-based; details: HeLa S3, 72 h
DU-145 [2] = experiment: Cytostatic activity against human DU145 cells after 5 days by SRB assay; format: functional; details: DU-145, 120 h
Procedure, shortened: (§1)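 Cells seeded in RPMI (colon, breast, lung lines), MEM (Du145) or F12K (PC3) with 10% FBS, 37 °C overnight. Day-zero plates fixed with cold 10% TCA. Compounds added as 5-fold serial dilutions for 5 days. Fixed, stained with 0.057% SRB in 1% acetic acid, dye solubilized in 10 mM Tris pH 10.5, A500 read. Growth % corrected for day-0 OD; GIC₅₀ from sigmoidal fit.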

CCRF-CEM [3] = experiment: Antimitotic activity in human CCRF-CEM cells assessed as decrease in mitotic histone H3 at 5 x GIC50; format: functional; parameters: scale not given: the % may be the effect or the level left
Procedure, shortened: (§2)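 CCRF-CEM cells seeded subconfluent at 5 × 10⁵ cells/mL in RPMI 1640 with 10% FCS, 10 mM glutamine, penicillin/streptomycin, 37 °C humidified CO₂. Exposed 24 h at 1× or 5× GIC₅₀; vehicle controls harvested at 24 h. Ethanol-fixed cells labelled with anti-phospho-histone H3 Ser10 and mitotic cells counted by flow cytometry as % of total population.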

CCRF-CEM [4] = experiment: Cell cycle arrest in human CCRF-CEM assessed as accumulation at G1 phase at 5 x GIC50 after 24 hrs by flow cytometry; format: functional
Procedure, shortened: (§3)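 Subconfluent CCRF-CEM (5 × 10⁵ cells/mL, RPMI 1640 + 10% FCS, 37 °C CO₂) exposed 24 h at 1× or 5× GIC₅₀, vehicle controls alongside. Cells fixed overnight in 70% ethanol at -20 °C, hypotonic citrate wash, RNase 50 μg/mL, propidium iodide stain, 488 nm flow cytometry. Sub-G1 = particles with PI content below G0/G1 cells. Reported as % of total cells.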

CCRF-CEM [5] = experiment: Antimitotic activity in human CCRF-CEM cells assessed as decrease in mitotic histone H3 at 1 x GIC50; format: functional; parameters: scale not given: the % may be the effect or the level left; procedure, shortened: as §2
[6] = Cytostatic activity against human Hs578 cells after 5 days by SRB assay; format: functional; details: Hs578, 120 h; procedure, shortened: as §1
CCRF-CEM [7] = experiment: Inhibition of DNA synthesis in human CCRF-CEM assessed as assessed as BrdU incorporation at 1 x GIC50 after 24 by flow cytometry; format: functional; parameters: scale not given: the % may be the effect or the level left
Procedure, shortened: (§4)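 Culture as for cell cycle work (CCRF-CEM, 24 h, 1× or 5× GIC₅₀). Pulse with 10 μM BrdU for 30 min before harvest. Fixed in 70% ethanol, DNA denatured in 2 M HCl, neutralized with 0.1 M borax. Stained with anti-BrdU and FITC secondary, plus PI 0.1 mg/mL and RNase A. BrdU+ cells counted by flow cytometry.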

HCT-15 = experiment: Cytotoxicity against human HCT15 cells after 5 days by SRB assay; format: functional; details: HCT-15, 120 h; procedure, shortened: as §1
BT-549 = experiment: Cytotoxicity against human BT549 cells after 5 days by SRB assay; format: functional; details: BT-549, 120 h; procedure, shortened: as §1
A549 = experiment: Cytostatic activity against human A549 cells after 5 days by SRB assay; format: functional; details: A549, 120 h; procedure, shortened: as §1
CCRF-CEM [8] = experiment: Cytotoxicity against human CCRF-CEM cells after 3 days by XTT assay; format: functional, cell-based; details: 72 h
Procedure, shortened: (§5)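 Cell viability of CCRF-CEM, HL60 and HeLa cells measured by XTT assay after 72 h incubation with compounds. IC₅₀ taken as mean of 2–4 independent experiments.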

CCRF-CEM [9] = experiment: Cell cycle arrest in human CCRF-CEM assessed as accumulation at subG1 phase at 5 x GIC50 after 24 hrs by flow cytometry; format: functional; procedure, shortened: as §3
CCRF-CEM [10] = experiment: Cell cycle arrest in human CCRF-CEM assessed as accumulation at G2/M phase at 1 x GIC50 after 24 hrs by flow cytometry; format: functional; procedure, shortened: as §3
CCRF-CEM [11] = experiment: Inhibition of RNA synthesis in human CCRF-CEM assessed as assessed as BrdU incorporation at 5 x GIC50 after 24 by flow cytometry; format: functional; parameters: scale not given: the % may be the effect or the level left
Procedure, shortened: (§6)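 CCRF-CEM culture as for cell cycle (24 h, 1× or 5× GIC₅₀). Cells pulsed 30 min with 1 mM bromouridine before harvest. Fixed in 1% paraformaldehyde/0.05% NP-40. Stained with anti-BrdU antibody cross-reacting with BrU, then FITC secondary, PI and RNase A. BrU+ cells quantified by 488 nm flow cytometry.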

CCRF-CEM [12] = experiment: Inhibition of DNA synthesis in human CCRF-CEM assessed as assessed as BrdU incorporation at 5 x GIC50 after 24 by flow cytometry; format: functional; parameters: scale not given: the % may be the effect or the level left; procedure, shortened: as §4
PC-3 = experiment: Cytotoxicity against human PC3 cells after 5 days by SRB assay; format: functional; details: PC-3, 120 h; procedure, shortened: as §1
CCRF-CEM [13] = experiment: Cell cycle arrest in human CCRF-CEM assessed as accumulation at S phase at 5 x GIC50 after 24 hrs by flow cytometry; format: functional; procedure, shortened: as §3
CCRF-CEM [14] = experiment: Cell cycle arrest in human CCRF-CEM assessed as accumulation at G1 phase at 1 x GIC50 after 24 hrs by flow cytometry; format: functional; procedure, shortened: as §3
CCRF-CEM [15] = experiment: Cell cycle arrest in human CCRF-CEM assessed as accumulation at G2/M phase at 5 x GIC50 after 24 hrs by flow cytometry; format: functional; procedure, shortened: as §3
CCRF-CEM [16] = experiment: Cell cycle arrest in human CCRF-CEM assessed as accumulation at subG1 phase at 1 x GIC50 after 24 hrs by flow cytometry; format: functional; procedure, shortened: as §3
HL-60 = experiment: Cytotoxicity against human HL60 cells after 3 days by XTT assay; format: functional, cell-based; details: HL-60, 72 h; procedure, shortened: as §5
CCRF-CEM [17] = experiment: Inhibition of RNA synthesis in human CCRF-CEM assessed as assessed as BrdU incorporation at 1 x GIC50 after 24 by flow cytometry; format: functional; parameters: scale not given: the % may be the effect or the level left; procedure, shortened: as §6
CCRF-CEM [18] = experiment: Cell cycle arrest in human CCRF-CEM assessed as accumulation at S phase at 1 x GIC50 after 24 hrs by flow cytometry; format: functional; procedure, shortened: as §3
NCI-H23 = experiment: Cytotoxicity against human NCI-H23 cells after 5 days by SRB assay; format: functional; details: NCI-H23, 120 h; procedure, shortened: as §1
HCT-116 = experiment: Cytostatic activity against human HCT116 cells after 5 days by SRB assay; format: functional; details: HCT-116, 120 h; procedure, shortened: as §1
DU-145 [19] = experiment: Cellular uptake ion human DU145 cells measured per million cells after 24 hrs; format: functional
Procedure, shortened: (§7)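 Du145 cells incubated with 10 μM compound for 6 or 24 h, PBS-washed, trypsinized, pelleted, spun through Nyosil M25 oil. Extracts analysed by LC/MS/MS for parent nucleoside, monophosphate and triphosphate. Standards and QC samples prepared in untreated-cell extracts. Expressed as pmol per million cells.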

DU-145 [20] = experiment: Cellular uptake ion human DU145 cells assessed as triphosphate level measured per million cells after 6 hrs
DU-145 [21] = experiment: Cellular uptake ion human DU145 cells assessed as monophosphate level measured per million cells after 24 hrs; format: functional; procedure, shortened: as §7
DU-145 [22] = experiment: Cellular uptake ion human DU145 cells assessed as triphosphate level measured per million cells after 24 hrs
DU-145 [23] = experiment: Cellular uptake ion human DU145 cells assessed as monophosphate level measured per million cells after 6 hrs; format: functional; procedure, shortened: as §7
DU-145 [24] = experiment: Cellular uptake ion human DU145 cells measured per million cells after 6 hrs; format: functional; procedure, shortened: as §7
CCRF-CEM [25] = experiment: Inhibition of RNA synthesis in human CCRF-CEM assessed as assessed as BrdU incorporation after 24 by flow cytometry; format: functional
CCRF-CEM [26] = experiment: Inhibition of DNA synthesis in human CCRF-CEM assessed as assessed as BrdU incorporation after 24 by flow cytometry; format: functional

Compound	IC50 [1]	GI50 (DU-145 [2])	Activity (CCRF-CEM [3])	Activity (CCRF-CEM [4])	Activity (CCRF-CEM [5])	GI50 [6]	Activity (CCRF-CEM [7])	GI50 (HCT-15)	GI50 (BT-549)	GI50 (A549)	Activity (CCRF-CEM [9])	Activity (CCRF-CEM [10])	Activity (CCRF-CEM [11])	Activity (CCRF-CEM [12])	Activity (CCRF-CEM [13])	Activity (CCRF-CEM [14])	Activity (CCRF-CEM [15])	Activity (CCRF-CEM [16])	Activity (CCRF-CEM [17])	Activity (CCRF-CEM [18])	also measured
OC[C@H]1O[C@@H](n2ccc3c(-c4ccoc4)ncnc32)[C@H](O)[C@@H]1O	4600 nM	36 nM	0.39%	54.4%	0.84%	260 nM	44.6%	86 nM	35 nM	73 nM	61.2%	7.1%	7.2%	28.9%	39.7%	55.6%	5.9%	39.8%	14%	37.3%	IC50 (CCRF-CEM [8]): 1900 nM; GI50 (PC-3): 96 nM; IC50 (HL-60): 1500 nM; GI50 (NCI-H23): 280 nM; GI50 (HCT-116): 92 nM
Nc1ccn([C@@H]2O[C@H](CO)[C@@H](O)C2(F)F)c(=O)n1 [GEMCITABINE]	–	–	0.53%	67.1%	0.78%	–	56.7%	3 nM	4 nM	–	54%	0.6%	44.8%	9.5%	30.5%	27.1%	2.3%	24.1%	54.7%	72.3%	GI50 (PC-3): 6 nM; GI50 (NCI-H23): 2 nM
OC[C@H]1O[C@@H](n2cc(Cl)c3c(-c4ccco4)ncnc32)[C@H](O)[C@@H]1O	> 40000 nM	> 10000 nM	–	–	–	> 10000 nM	–	–	–	> 10000 nM	–	–	–	–	–	–	–	–	–	–	Activity (DU-145 [19]): 45 pmol; triphosphate (NTP) level (DU-145 [20]): 19.2 pmol; Activity (DU-145 [21]): 332 pmol; IC50 (CCRF-CEM [8]): 3800 nM; triphosphate (NTP) level (DU-145 [22]): 21.2 pmol; Activity (DU-145 [23]): 164 pmol; Activity (DU-145 [24]): 20.1 pmol; IC50 (HL-60): 21600 nM; GI50 (HCT-116): > 10000 nM
OC[C@H]1O[C@@H](n2ccc3c(-c4ccco4)ncnc32)[C@H](O)[C@@H]1O	770 nM	7 nM	0.48%	46.7%	1.21%	49 nM	54.3%	20 nM	12 nM	88 nM	60.2%	12.9%	4.7%	31.3%	44.6%	44.9%	6.8%	16.5%	28.7%	42.2%	Activity (DU-145 [19]): 207 pmol; triphosphate (NTP) level (DU-145 [20]): 88.4 pmol; inhibition (INH) (CCRF-CEM [25]): 4.7%; Activity (DU-145 [21]): 6842 pmol; IC50 (CCRF-CEM [8]): 310 nM; GI50 (PC-3): 14 nM; triphosphate (NTP) level (DU-145 [22]): 109 pmol; Activity (DU-145 [23]): 4124 pmol; Activity (DU-145 [24]): 950 pmol; IC50 (HL-60): 810 nM; GI50 (NCI-H23): 130 nM; GI50 (HCT-116): 78 nM; inhibition (INH) (CCRF-CEM [26]): 31.33%
OC[C@H]1O[C@@H](n2ccc3c(-c4cccs4)ncnc32)[C@H](O)[C@@H]1O	8800 nM	9 nM	0.44%	47%	0.87%	100 nM	55.5%	78 nM	23 nM	45 nM	55%	12.2%	3.5%	38.3%	47%	45.5%	6%	13.7%	28.5%	42.2%	IC50 (CCRF-CEM [8]): 290 nM; GI50 (PC-3): 33 nM; IC50 (HL-60): 1200 nM; GI50 (NCI-H23): 430 nM; GI50 (HCT-116): 49 nM
OC[C@H]1O[C@@H](n2cc(F)c3c(-c4cccs4)ncnc32)[C@H](O)[C@@H]1O	4300 nM	9 nM	0.47%	40.4%	0.85%	130 nM	56.2%	18 nM	81 nM	61 nM	43.4%	9.3%	5.7%	47%	50.5%	43.9%	9.1%	17.1%	28.4%	46.7%	IC50 (CCRF-CEM [8]): 270 nM; GI50 (PC-3): 90 nM; IC50 (HL-60): 4300 nM; GI50 (NCI-H23): 1500 nM; GI50 (HCT-116): 9 nM
Nc1nc(Cl)nc2c1ncn2[C@H]1C[C@H](O)[C@@H](CO)O1 [CLADRIBINE]	–	–	0.44%	61.6%	0.85%	–	32.1%	–	–	–	61.5%	1.9%	41.3%	13%	30.8%	73.2%	7.6%	48%	46.2%	24.9%	inhibition (INH) (CCRF-CEM [25]): 44.77%; inhibition (INH) (CCRF-CEM [26]): 9.54%

From ChEMBL document CHEMBL1156780, “6-(Het)aryl-7-deazapurine ribonucleosides as novel potent cytostatic agents” (J Med Chem, 2010)
